Screens as filed in PubChem.
In the library only some 1.4% were active in any assay of this set; here they are far more common.
Lipid droplet – inhibitors of hepatocyte lipid droplet formation, primary screen, imaging, high-throughput imaging, BODIPY stain; AML12 mouse hepatocytes, oleate lipid droplets; inhibition, % at 6.5 µM; 240,000 compounds, 0.4% hits; AID 1656, 2009;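 active = lipid droplet intensity inhibited by at least 50%, with more than 500 cells counted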
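Test system: AML12 mouse liver cells; schedule: overnight exposure; technique: high-content imaging of BODIPY-stained droplets and DAPI nuclei; read-out: % inhibition of corrected integrated BODIPY droplet signal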
HTR5A ag ctr – HTR5A agonists in luminescence cell assay, primary screen, counter-screen for OPRM1-OPRD1 heterodimer agonist project, full-deck HTS | cell-based | activation, % at 9.3 µM | 340,000 compounds, 0.61% hits | AID 504692, 2011; in the data active = activation mostly above about 9.5%, no sharp cut-off; inactive = mostly below about 7.6%;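 note: 0% = cells with vehicle only and 100% = reference agonist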
Target sequence (P47898 whole entry, looked up): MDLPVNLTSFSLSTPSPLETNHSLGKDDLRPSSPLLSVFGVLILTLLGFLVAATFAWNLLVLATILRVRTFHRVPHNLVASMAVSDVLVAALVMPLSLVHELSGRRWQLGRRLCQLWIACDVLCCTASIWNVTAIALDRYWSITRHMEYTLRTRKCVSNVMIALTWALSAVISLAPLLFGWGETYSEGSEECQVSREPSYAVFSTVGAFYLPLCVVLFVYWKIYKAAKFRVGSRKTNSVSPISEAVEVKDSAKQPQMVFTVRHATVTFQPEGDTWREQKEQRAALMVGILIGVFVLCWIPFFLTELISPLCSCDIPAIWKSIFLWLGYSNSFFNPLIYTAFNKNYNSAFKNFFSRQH
HTR5A inv ctr – HTR5A inverse agonists in luminescence cell assay, primary screen, counter-screen for OPRM1-OPRD1 heterodimer inverse agonist project, full-deck HTS | HTR5A cell line, inverse agonism | inhibition, % at 9.3 µM | 340,000 compounds, 0.083% hits; in the data active = inhibition mostly above about 23%, no sharp cut-off; inactive = mostly below about 18%;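 note: 0% = cells with DMSO and 100% = no-cell wells with DMSO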
OPRM1-OPRD1 ag – agonists of OPRM1-OPRD1 heterodimerization, primary screen, cell-based, luminescence. Mu-type opioid receptor (Homo sapiens) + Delta-type opioid receptor (Homo sapiens), …. cells. activation, % at 9.3 µM. 340,000 compounds, 0.3% hits. AID 504326, 2011;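 note: 0% = vehicle-treated cells and 100% = reference agonist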
MOR-DOR inv ag – inverse agonists of MOR-DOR heterodimerization, primary screen, cell-based, luminescence; Mu-type opioid receptor (Homo sapiens) + Delta-type opioid receptor (Homo sapiens), …; cell-based MOR-DOR heterodimer luminescence, inverse agonism; inhibition, % at 9.3 µM; 340,000 compounds, 0.21% hits; in the data active = inhibition above about 22%, passing the limit was not always enough;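 note: 0% = cells with DMSO and 100% = wells without cells with DMSO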
OPRM1-D1 ag cf – agonists of MOR-DOR heterodimerization, confirmation, cell-based, luminescence; activation, % at 9.3 µM; 830 compounds, 45% hits; cells, luminescence complementation; AID 504904, 2011; shares compounds with OPRM1-OPRD1 ag;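 note: 0% = vehicle-treated cells and 100% = reference agonist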
HTR5A ag counter – HTR5A agonists in cells, counter-screen for OPRM1-OPRD1 heterodimer agonist project, cell-based, luminescence. 830 compounds, 8% hits. activation, % at 9.3 µM. HTR5A agonist counterscreen. shares compounds with OPRM1-OPRD1 ag. AID 504905, 2011; in the data active = activation above about 17%;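 note: 0% = vehicle-treated cells and 100% = reference agonist response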
Starred values were filed as active, the others as inactive. Cut-off read from the data, not from the text of the source, unless noted: active = activation above about 18%; inactive = the rest.

`COc1ccc(C2C(C#N)=C3NC(=O)c4c(sc5c4CCCCC5)N3C3=C2C(=O)CC(C)(C)C3)cc1` (stereo not given) gave HTR5A ag ctr 2.4, HTR5A inv ctr -6.4, OPRM1-OPRD1 ag 2.0 and MOR-DOR inv ag -11.8.
`NC(=O)c1cc(-c2csc(NCCc3ccccc3)n2)ccc1O` gave Lipid droplet 15.6, HTR5A ag ctr -0.2, HTR5A inv ctr 0.6, OPRM1-OPRD1 ag 19.1*, MOR-DOR inv ag -101.9, OPRM1-D1 ag cf 19.7* and HTR5A ag counter -0.8.
`Cc1cc(C)c(NC(=O)C2c3ccccc3Oc3ccccc32)c(C)c1` gave Lipid droplet -5.7, HTR5A ag ctr 3.0, HTR5A inv ctr -8.2, OPRM1-OPRD1 ag -2.6 and MOR-DOR inv ag 15.5.
Screening COc1cc(/C=N/Nc2nc(C)cc(C)n2)ccc1OC(=O)c1ccco1 returned Lipid droplet 1.0, HTR5A ag ctr 5.5, HTR5A inv ctr -25.5, OPRM1-OPRD1 ag 0.0 and MOR-DOR inv ag 0.3.
`Cc1ccccc1CSCC(=O)Nc1ccccc1Br` gave Lipid droplet -1.4, HTR5A ag ctr -2.3, HTR5A inv ctr 8.6, OPRM1-OPRD1 ag 3.7 and MOR-DOR inv ag -17.1.
Screening COc1ccc(S(=O)(=O)N(CC(=O)Nc2cccnc2)c2ccccc2OC)cc1 returned Lipid droplet 3.7, HTR5A ag ctr 6.0, HTR5A inv ctr 10.9, OPRM1-OPRD1 ag 64.5*, MOR-DOR inv ag -328.2, OPRM1-D1 ag cf 6.2 and HTR5A ag counter 9.7.
For Cc1ccccc1OCc1nc(-c2ccc(NC(=O)c3ccc4c(c3)OCO4)cc2)no1 the results were HTR5A ag ctr 10.5, HTR5A inv ctr -26.3, OPRM1-OPRD1 ag 20.9*, MOR-DOR inv ag -87.8, OPRM1-D1 ag cf 0.8 and HTR5A ag counter 1.5.
Screening CCCCn1c(N)c(N(CCOC)C(=O)c2ccc(Cl)c(S(=O)(=O)N3CCCCC3)c2)c(=O)[nH]c1=O returned HTR5A ag ctr 0.2, HTR5A inv ctr -37.2, OPRM1-OPRD1 ag -0.2 and MOR-DOR inv ag 0.9.
For Cc1ccc(C(=O)NN2C(=O)/C(=C/c3cn(C)c4ccccc34)SC2=S)cc1 the results were Lipid droplet 29.6, HTR5A ag ctr 3.5, HTR5A inv ctr -9.3, OPRM1-OPRD1 ag -1.6 and MOR-DOR inv ag 9.4.
Screening COc1ccc(S(=O)(=O)N(C)C)cc1NC(=O)CN1C(=O)NC2(CCCC2)C1=O returned Lipid droplet 8.6, HTR5A ag ctr 1.4, HTR5A inv ctr -19.9, OPRM1-OPRD1 ag -0.3 and MOR-DOR inv ag 2.0.
Screening CN(C)CCCN(C(=O)c1ccc(S(=O)(=O)N(C)C2CCCCC2)cc1)c1nc2ccc(F)cc2s1 returned Lipid droplet 24.1, HTR5A ag ctr 4.3, HTR5A inv ctr 13.2, OPRM1-OPRD1 ag 326.7*, MOR-DOR inv ag inactive, OPRM1-D1 ag cf 120.9* and HTR5A ag counter 1.6.
Screening CCOC(=O)N1CCc2c(sc3nc4n(c(=O)c23)N=C(c2ccc(OC)cc2)CS4)C1 returned Lipid droplet -31.0, HTR5A ag ctr -1.3, HTR5A inv ctr 23.4, OPRM1-OPRD1 ag 25.9*, MOR-DOR inv ag -132.3, OPRM1-D1 ag cf 3.5 and HTR5A ag counter 1.6.
`COc1ccc2c(CC(=O)Nc3ccc(OC)c(NS(=O)(=O)c4ccc(F)cc4)c3)coc2c1` gave Lipid droplet -2.8, HTR5A ag ctr 2.8, HTR5A inv ctr -8.8, OPRM1-OPRD1 ag 18.9*, MOR-DOR inv ag -118.0, OPRM1-D1 ag cf 5.8 and HTR5A ag counter 0.6.
Cc1cnc(C(=O)NCC(c2ccccc2)c2ccccc2)cn1 was read as Lipid droplet -2.3, HTR5A ag ctr -2.3, HTR5A inv ctr 6.3, OPRM1-OPRD1 ag -3.5 and MOR-DOR inv ag 18.7.
`CCOC(=O)C1(CCOc2ccccc2)CCN(Cc2ccc(OC)cc2)CC1` gave HTR5A ag ctr -1.2, HTR5A inv ctr 4.6, OPRM1-OPRD1 ag 224.2*, MOR-DOR inv ag inactive, OPRM1-D1 ag cf 3.7 and HTR5A ag counter 7.0.
CCOC(=O)C1(CC2CC2)CCN(Cc2cn(C)c3ccccc23)CC1 was read as Lipid droplet -2.1, HTR5A ag ctr -5.1, HTR5A inv ctr 16.6, OPRM1-OPRD1 ag 18.1*, MOR-DOR inv ag -124.5, OPRM1-D1 ag cf -2.7 and HTR5A ag counter -6.4.
Screening CN1CCN(c2ccc(NC(=O)COc3cccc4ccccc34)cc2)CC1 returned Lipid droplet -2.5, HTR5A ag ctr 3.9, HTR5A inv ctr -9.5, OPRM1-OPRD1 ag 25.2*, MOR-DOR inv ag -140.5, OPRM1-D1 ag cf 1.8 and HTR5A ag counter 38.9*.
`CN1CCN(c2ccc(NC(=O)COc3ccc4ccccc4c3)cc2)CC1` gave Lipid droplet -40.3, HTR5A ag ctr -0.6, HTR5A inv ctr 1.4, OPRM1-OPRD1 ag 6.8 and MOR-DOR inv ag -38.1.
Screening Cc1nc(N2CCN(c3ccccn3)CC2)c2c(C)c(C(=O)N3CCN(c4ccc(F)cc4)CC3)sc2n1 returned Lipid droplet -25.7, HTR5A ag ctr 0.3, HTR5A inv ctr -0.9, OPRM1-OPRD1 ag 166.7*, MOR-DOR inv ag inactive, OPRM1-D1 ag cf 238.8* and HTR5A ag counter 4.7.
Screening COc1ccc(-c2csc(N(CCCN(C)C)C(=O)c3cccs3)n2)cc1 returned HTR5A ag ctr 4.2, HTR5A inv ctr -10.9, OPRM1-OPRD1 ag 26.4*, MOR-DOR inv ag -131.5, OPRM1-D1 ag cf 42.7* and HTR5A ag counter -1.3.
For COc1ccc(C(CNc2nc(-c3cccnc3)nc3ccccc23)N(C)C)cc1 (stereo not given) the results were Lipid droplet -12.3, HTR5A ag ctr -0.4, HTR5A inv ctr 1.1, OPRM1-OPRD1 ag 159.6*, MOR-DOR inv ag inactive, OPRM1-D1 ag cf 3.0 and HTR5A ag counter -5.1.
Screening COc1ccc(C)cc1N(CC(=O)Nc1cccnc1)S(=O)(=O)c1ccc(C)cc1 returned Lipid droplet 5.0, HTR5A ag ctr 3.7, HTR5A inv ctr 8.0, OPRM1-OPRD1 ag 69.3*, MOR-DOR inv ag -345.4, OPRM1-D1 ag cf 0.3 and HTR5A ag counter -0.8.
Screening CCN1CCN(Cc2ccc(NC(=O)c3ccc(C)c(NC(=O)c4c[nH]c5cc(C(F)(F)F)ccc5c4=O)c3)cc2C(F)(F)F)CC1 returned Lipid droplet 3.7, HTR5A ag ctr -0.2, HTR5A inv ctr -11.9, OPRM1-OPRD1 ag 46.7*, MOR-DOR inv ag -285.8, OPRM1-D1 ag cf 39.2* and HTR5A ag counter 3.3.
